# Screens from PubChem BioAssay.
# This is a sample that favours compounds with a hit; in the whole collection about 1.5% have one here.
# EBI2 antag: antagonists of human EBI2 receptor. P32249. EBI2 beta-arrestin recruitment, luminescence, 7a,25-OHC stimulated. inhibition, % at 5 µM. hit rate 0.81% among 360,000. AID 651636; in the data active means inhibition above about 38%;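 further: enzyme fragment complementation signal reports receptor beta-arrestin coupling in cells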
# CXCR6 inh: blocks human CXCR6 beta-arrestin recruitment. O00574. CHO-K1 PathHunter CXCR6 beta-arrestin, luminescence. inhibition, % at 20 µM. hit rate 0.36% among 360,000. AID 602244; in the data active means inhibition above about 34%, passing the limit was not always enough;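 further: antagonist mode with CXCL16 agonist at 10 nM final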
# CCR6 antagonist: antagonists of human CCR6 receptor | P51684 | CHO-K1 CCR6 PathHunter beta-arrestin, luminescence, CCL20-stimulated | inhibition, % at 20 µM | hit rate 0.49% among 340,000;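 active means compounds whose inhibition of the agonist-driven luminescence signal at 20 µM reaches about 50%, limit read from the data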;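 further: cells stimulated with CCL20 at 14 nM final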
# APJ ag: APJ receptor agonism; P35414; CHO-K1 APJ PathHunter beta-arrestin, luminescence; 0% DMSO wells, 100% apelin; activation, % at 20 µM; hit rate 0.11% among 330,000;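 active means activation more than six SD over the plate average, tested at 20 µM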
# Target sequence (P35414 whole entry, looked up): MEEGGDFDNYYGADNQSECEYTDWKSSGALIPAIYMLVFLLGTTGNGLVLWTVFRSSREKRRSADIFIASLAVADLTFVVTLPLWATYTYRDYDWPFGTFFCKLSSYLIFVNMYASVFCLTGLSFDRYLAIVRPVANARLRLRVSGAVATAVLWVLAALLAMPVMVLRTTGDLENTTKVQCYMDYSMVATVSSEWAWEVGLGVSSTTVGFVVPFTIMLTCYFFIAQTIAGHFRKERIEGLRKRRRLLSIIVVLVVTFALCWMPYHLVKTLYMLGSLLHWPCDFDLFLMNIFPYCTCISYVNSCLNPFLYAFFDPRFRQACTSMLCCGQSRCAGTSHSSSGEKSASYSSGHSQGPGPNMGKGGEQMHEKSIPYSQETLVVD
#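 Assay system: CHO-K1 APJ beta-arrestin complementation cell line / Compound: single test compound dose, 20 µM final, 1% DMSO / Times: overnight seeding, 90 min compound at 25 °C, 1 h detection / Technique: beta-gal luminescence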
# APJ antag: blocks the human apelin receptor APJ; P35414; CHO-K1 APJ beta-arrestin complementation, luminescence; inhibition, % at 20 µM; hit rate 0.32% among 330,000;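 active means inhibition above about 40% at 20 µM, limit read from the data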;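 further: cells challenged with 10 nM apelin-13 agonist together with compound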
# APJ antag conf: confirmation of human APJ apelin receptor antagonists | shares compounds with APJ antag | APJ beta-arrestin recruitment, luminescence, antagonist mode | inhibition, % at 20 µM | hit rate 66% among 950; in the data active means inhibition above about 50%
# CXCR6 confirm: CXCR6 antagonism confirmation, single concentration; shares compounds with CXCR6 inh; CHO-K1 CXCR6 PathHunter beta-arrestin, luminescence; inhibition, % at 20 µM; hit rate 65% among 700; AID 602409;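 active means mean inhibition over four retests above 40%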;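 further: receptor stimulated with 10 nM CXCL16 agonist; beta-galactosidase fragment complementation upon beta-arrestin recruitment to receptor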
# A number is an active result; i = inactive; nt = no result shown.
SMILES,EBI2 antag,CXCR6 inh,CCR6 antagonist,APJ ag,APJ antag,APJ antag conf,others
CCN(CC)c1ccc(/C=C2\SC(=O)N(C(C)C)C2=O)o1,56.5,i,i,i,53.1,i,
CCOC(=O)c1nnc2c(Br)c(-c3ccccc3)nn2c1C,i,i,i,i,44,i,
CC(C)(C)C1CCN2CCCC(c3ccc([N+](=O)[O-])cc3)(C1)C21OCCO1 (stereo unspecified),i,i,nt,nt,nt,nt,
OCC1(CO)COC(c2ccccc2)=N1,i,i,i,i,i,nt,
Cc1ccc(C(=O)COC(=O)CNS(=O)(=O)c2ccccc2)cc1[N+](=O)[O-],i,i,80,i,48,86,
O=C(CCCC(=O)Nc1cccc(Br)c1)N/N=C/c1cc([N+](=O)[O-])ccc1O,i,i,i,i,49,71,
CCOC(=O)C1=C(C)N=c2s/c(=C/c3cccc([N+](=O)[O-])c3O)c(=O)n2C1c1cc(OC)c(OC)c(OC)c1 (stereo unspecified),i,i,54.7,i,40.4,90.1,
NC(=O)c1ccccc1OCC(=O)N1CCC(Cc2ccccc2)CC1,i,i,i,i,43,i,
O=C(c1ccccc1)c1cccn1CC(=O)N1CCc2ccccc2C1,i,48,51,i,50,94,
CCC[C@@H](CN1CCC[C@H]1CN1C(N)=NC[C@H]1CC(C)C)N1C[C@@H](Cc2ccccc2)N(CCc2ccc(Cl)c(Cl)c2)C1=N,i,i,i,i,42,57,
COc1cc(NS(=O)(=O)c2ccc(N/C=C(\C#N)c3nc4cc(Cl)ccc4o3)cc2)nc(OC)n1,i,i,i,i,41,i,
NC1=NC[C@H](c2ccccc2)N1CCCCC1CCCCC1,i,i,i,i,i,nt,
CS/C(N)=N/S(=O)(=O)c1ccc(NC(C)=O)cc1,i,i,i,i,i,nt,
COc1ccc(-c2c3c(nc4sc(C(=O)Nc5ccccc5)c(N)c24)CCC3)cc1,i,i,i,i,71,i,
CC(C)(C)c1ccc(/C=C/C(=O)N2CCCCC2)cc1,i,i,i,nt,nt,nt,
CNC[C@H](CC1CCCCC1)NC[C@H](Cc1ccccc1)NCCC12CC3CC(CC(C3)C1)C2,i,i,nt,i,44,i,
O=C(c1ccco1)N(Cc1cccs1)C1CCS(=O)(=O)C1 (stereo unspecified),i,i,i,i,47,i,
COc1ccc(N2CCN(Cc3nc4cc(Cl)ccc4c(=O)[nH]3)CC2)cc1,i,i,i,i,i,nt,
Fc1cccc(NC(=S)NNc2ccccc2)c1,i,i,i,i,i,nt,
O=C1NCCCC1C(=O)N/N=C/c1cc([N+](=O)[O-])ccc1O (stereo unspecified),i,i,i,i,i,nt,
COC(=O)c1ccc(C2C(Oc3ccc(OC)cc3)C(=O)N2CCc2ccc(OC)c(OC)c2)cc1 (stereo unspecified),i,i,i,i,i,nt,
Nc1nc2c(c(=O)[nH]1)C(c1ccccc1)C1=C(N2)c2ccccc2C1=O (stereo unspecified),i,i,i,i,45,i,
Cc1ccc(NC(=O)Cn2nnc(C(=O)Nc3ccc(C)c(C)c3)c2N)cc1,i,i,i,i,55,i,
O=C(N/N=C/c1ccc(-c2ccccc2[N+](=O)[O-])o1)c1cncc(Br)c1,i,i,i,i,i,nt,
COc1ccc(N2C(=O)C3CC(C)=C(C)CC3C2=O)c(OC)c1 (stereo unspecified),i,i,i,i,i,nt,
SMILES,EBI2 antag,CXCR6 inh,CCR6 antagonist,APJ ag,APJ antag,APJ antag conf,others
O=C(N/N=C/c1cc(Cl)cc([N+](=O)[O-])c1O)NC12CC3CC(CC(C3)C1)C2,i,i,i,i,41.7,70.1,
CN1CCCC(OC(=O)c2cc(Br)ccc2Cl)C1 (stereo unspecified),i,i,i,i,51,i,
CCOC(=O)c1c(-c2ccc(C)o2)csc1NC(=S)NC(=O)N(C)C,i,44.4,nt,i,45.5,i,CXCR6 confirm=62.1
CCN1C(=O)/C(=C2\C=Cc3ccccc3N2CC)SC1=S,i,57,84,i,43,100,
CC(=O)c1ccc(NC(=S)NCCCN2CCOCC2)cc1,i,i,i,i,i,nt,
CC1(C)Cc2c(c(N3CCOCC3)nc3sc4c(NN)ncnc4c23)CS1,i,i,56,i,60,89,
CCOc1ccc(N=Nc2ccc(O)c3ncccc23)cc1,i,i,i,i,i,nt,
O=C(CNc1ccc(Br)cc1)c1ccccc1,i,45,81,i,94,104,
CCn1c(=O)c([N+](=O)[O-])c(Cl)c2ccccc21,i,102.0,100.0,i,93.9,101.6,CXCR6 confirm=95.8
Cn1c(=O)[nH]c(=O)c2[nH]c(N(Cc3ccccc3)Cc3ccccc3)nc21,i,i,i,i,i,nt,
COc1cc(/C=C2/CCCC(C(=O)C(F)(F)F)=C2O)ccc1O,i,i,i,i,i,nt,
Cc1ccc(Cl)cc1NC(=O)COC(=O)CCN1C(=O)C2CC=CCC2C1=O (stereo unspecified),i,i,i,i,i,nt,
CCCc1cc(C(=O)N2CCCN(C)CC2)cs1,i,i,i,i,i,nt,
CCOc1ccc2nc(N=NC3=C(O)CC(C)(C)CC3=O)sc2c1,i,i,i,i,41,51,
Cc1ccc(C)c(N=Nc2ccc(O)c3ncccc23)c1,i,i,62.9,i,44.9,74.1,
Cc1ccc(Nc2cc(C)nn2-c2nc(C)cc(=O)[nH]2)cc1,90,64,82,i,87,108,
Cc1ccccc1CNS(=O)(=O)c1c(C(=O)N2CCCC2)c(C)n(C)c1C,i,i,i,i,i,nt,
COc1cc(/C=C2\CCC/C(=C\c3ccc(O)c(OC)c3)C2=O)ccc1O,i,i,i,i,40,80,
Cc1ccc(S(=O)(=O)N2CCN(CCc3ccccc3)CC2)c(C)c1,i,i,i,i,i,nt,
O=C(c1ccco1)N1CCCC(N2CCN(c3cccc(C(F)(F)F)c3)CC2)C1 (stereo unspecified),i,i,i,i,i,nt,
O=C(CCC(=O)OCC(=O)c1cccc([N+](=O)[O-])c1)Nc1cccc(Cl)c1Cl,i,i,62,i,41,81,
O=C(CSc1cccc(C(F)(F)F)c1)N1CCN(S(=O)(=O)c2ccccc2)CC1,i,i,i,i,i,nt,
CCOc1ccc(NC(=O)CN2CCN(CC(=O)Nc3cccc(F)c3)CC2)cc1,i,i,i,i,i,nt,
CN(CCCC(=O)O)c1ccc(N=Nc2ccc([N+](=O)[O-])cc2)cc1,i,56,65,i,46,89,
O=[N+]([O-])c1cccc(/C=N/NS(=O)(=O)c2ccccc2)c1,i,i,i,i,65,68,
O=C(NC1CCOCC1)C1CCC(=O)N(CCc2ccc(Cl)cc2)C1 (stereo unspecified),i,i,i,i,i,nt,
Cc1cccc(C)c1NC(=O)C(c1ccnc2ccccc12)n1c(=O)c(-c2ccccc2)nc2ccccc21 (stereo unspecified),i,nt,nt,nt,nt,nt,
